≈ marks a conversion by molar mass, not a printed value. Numbered stars: 1 amine (or outer) side, 2 acyl side, 3 side chain; on linkers, the order of the positions; unused ones are H or OH. Bridge positions count the residues as written; N and C are the ends. Square brackets hold non-standard residues; d marks the D form. Peptide text beside a SMILES is read from it. * marks the point of attachment. hTyr(3S-OH,4S-OH,3'-OSO3H) = N[C@H](C(=O)O)[C@H](O)[C@@H](O)c1ccc(O)c(OS(=O)(=O)O)c1; Orn(4R-OH,5R-OH) = O=C([C@H](C[C@@H](O)[C@@H](O)N[*:3])N[*:1])[*:2]; Pro(3S-OH,4S-Me) = C[C@H]1CN[C@H](C(=O)O)[C@H]1O; X1 = CCCCCOc1ccc(-c2cc(-c3ccc(C(=O)*)cc3)no2)cc1; Gln(3R-OH) = NC(=O)C[C@@H](O)[C@H](N)C(=O)O; Hyp = O=C(O)[C@@H]1C[C@@H](O)CN1
Legend:
[1] = Inhibition of Candida albicans 119 1,3-beta-D-glucan synthase subunit FKS1p T1921C mutant
How it was run: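 Product-entrapped glucan synthase from YPD-grown cells (37°C, early stationary phase) in a filtration polymerization assay with [3H]UDPG. Echinocandin serial dilutions were added, with 1% DMSO in controls for anidulafungin. Reactions were started with enzyme, run 60 min at 25°C and stopped on ice. IC50 came from a variable-slope sigmoidal fit, in triplicate.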

[2] = Inhibition of Candida albicans 5415 1,3-beta-D-glucan synthase subunit FKS1p T1933C mutant
How it was run: (§1)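 Enzyme is product-entrapped 1,3-β-D-glucan synthase, enriched from membranes of each strain grown at 37°C with shaking in YPD broth to early stationary phase. Filtration polymerization assay uses [3H]UDPG, started by adding enzyme and run 60 min at 25°C. Echinocandins are added as serial dilutions, with 1% DMSO controls for anidulafungin. IC50 is from a variable-slope sigmoidal fit; values are triplicate arithmetic means.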

[3] = Inhibition of Candida albicans 122 1,3-beta-D-glucan synthase subunit FKS1p C1946A mutant; how it was run: as §1
[4] = test system: Candida albicans; experiment: Antimicrobial activity against Candida albicans 121 harboring FKS1 G4082A mutant gene and FKS1 hotspot2 R1361H mutant gene by M27-A3 method; format: functional
How it was run: (§2)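 Broth microdilution per CLSI M27-A3 in RPMI 1640, done in triplicate on three separate days. Each strain was tested with and without 50% human serum. C. krusei ATCC 6258 and C. parapsilosis ATCC 22019 served as QC strains. Arithmetic means are reported, and geometric means were used for comparison.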

[5] = test system: Candida albicans; experiment: Antimicrobial activity against Candida albicans 122 harboring FKS1 C1946A mutant gene and FKS1 hotspot1 P649H mutant gene by M27-A3 method in presence of 50% human serum; format: functional; how it was run: as §2
[6] = test system: Candida albicans; experiment: Antimicrobial activity against Candida albicans A15 harboring FKS1 T1933Y mutant gene and FKS1 hotspot1 S645S/P mutant gene by M27-A3 method in presence of 50% human serum; format: functional; how it was run: as §2
[7] = test system: Candida albicans; experiment: Activity at Candida albicans 177 1,3-beta-D-glucan synthase subunit FKS1p T1922C mutant
How it was run: (§3)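 Product-entrapped 1,3-β-D-glucan synthase from cells grown in YPD at 37°C to early stationary phase. Wells held 50 mM HEPES pH 7.5, 10% glycerol, 1.5 mg/ml BSA, 25 mM KF, 1 mM EDTA, 25 μM GTP-γ-S, 1 μg enzyme and [3H]UDPG (0.015–2 mM). Reactions ran 60 min at 25°C. Vmax and Km came from Lineweaver-Burke plots, in triplicate.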

[8] = Inhibition of Candida albicans 36082 1,3-beta-D-glucan synthase subunit FKS1p; how it was run: as §1
[9] = test system: Candida albicans; experiment: Antimicrobial activity against Candida albicans 177 harboring FKS1 T1922C mutant gene and FKS1 hotspot1 F641S mutant gene by M27-A3 method; format: functional; how it was run: as §2
[10] = Inhibition of Candida albicans 85 1,3-beta-D-glucan synthase subunit FKS1p C1934T mutant; how it was run: as §1
[11] = test system: Candida albicans; experiment: Antimicrobial activity against Candida albicans 36082 by M27-A3 method in presence of 50% human serum; format: functional; how it was run: as §2
[12] = test system: Candida albicans; experiment: Antimicrobial activity against Candida albicans A15-10 harboring FKS1 T1933C mutant gene and FKS1 hotspot1 S645P mutant by M27-A3 method in presence of 50% human serum; format: functional; how it was run: as §2
[13] = test system: Candida albicans; experiment: Antimicrobial activity against Candida albicans 205 harboring FKS1 T1933C mutant gene and FKS1 hotspot1 S645P mutant gene by M27-A3 method; format: functional; how it was run: as §2
[14] = test system: Candida albicans; experiment: Antimicrobial activity against Candida albicans A15 harboring FKS1 T1933Y mutant gene and FKS1 hotspot1 S645S/P mutant gene by M27-A3 method; format: functional; how it was run: as §2
[15] = test system: Candida albicans; experiment: Antimicrobial activity against Candida albicans 85 harboring FKS1 C1934T mutant gene and FKS1 hotspot1 S645F mutant gene by M27-A3 method; format: functional; how it was run: as §2
[16] = Inhibition of Candida albicans 205 1,3-beta-D-glucan synthase subunit FKS1p T1933C mutant; how it was run: as §1
[17] = test system: Candida albicans; experiment: Antimicrobial activity against Candida albicans 1002 by M27-A3 method; format: functional
How it was run: (§4)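 Broth microdilution per CLSI M27-A3 in RPMI 1640, with and without 50% human serum, in triplicate. C. krusei ATCC 6258 and C. parapsilosis ATCC 22019 served as quality-control strains. MIC reported as arithmetic mean of three repetitions on separate days.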

[18] = test system: Candida albicans; experiment: Activity at Candida albicans 89 1,3-beta-D-glucan synthase subunit FKS1p C1934A mutant; how it was run: as §3
[19] = test system: Candida albicans SC5314; experiment: Activity at Candida albicans SC5314 1,3-beta-D-glucan synthase subunit FKS1p
How it was run: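 Glucan synthase from cells grown at 37°C with vigorous shaking to early stationary phase in YPD. Membrane enzyme enriched by product entrapment. Serial echinocandin dilutions; ANF controls held 1% DMSO. Reaction started by adding enzyme, run 60 min at 25°C in a filtration polymerization assay, stopped on ice. IC50 from a variable-slope sigmoidal fit; means of three repetitions on separate days.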

[20] = test system: Candida albicans; experiment: Activity at Candida albicans 85 1,3-beta-D-glucan synthase subunit FKS1p C1934T mutant; how it was run: as §3
[21] = test system: Candida albicans; experiment: Antimicrobial activity against Candida albicans 2762 harboring FKS1 T1922C mutant gene and FKS1 hotspot1 F641S mutant gene by M27-A3 method in presence of 50% human serum; format: functional; how it was run: as §2
[22] = test system: Candida albicans; experiment: Activity at Candida albicans 119 1,3-beta-D-glucan synthase subunit FKS1p T1921C mutant; how it was run: as §3
[23] = test system: Candida albicans; experiment: Antimicrobial activity against Candida albicans 2762 harboring FKS1 T1922C mutant gene and FKS1 hotspot1 F641S mutant gene by M27-A3 method; format: functional; how it was run: as §2
[24] = Inhibition of Candida albicans 90028 1,3-beta-D-glucan synthase subunit FKS1p; how it was run: as §1
[25] = test system: Candida albicans; experiment: Antimicrobial activity against Candida albicans 89 harboring FKS1 C1934A mutant gene and FKS1 hotspot1 S645Y mutant gene by M27-A3 method in presence of 50% human serum; format: functional; how it was run: as §2
[26] = test system: Candida albicans; experiment: Antimicrobial activity against Candida albicans 3107 by M27-A3 method; format: functional; how it was run: as §2
[27] = Inhibition of Candida albicans A15-10 1,3-beta-D-glucan synthase subunit FKS1p T1933C mutant; how it was run: as §1
[28] = test system: Candida albicans; experiment: Antimicrobial activity against Candida albicans 90028 by M27-A3 method; format: functional; how it was run: as §4
[29] = test system: Candida albicans; experiment: Antimicrobial activity against Candida albicans 90028 by M27-A3 method in presence of 50% human serum; format: functional; how it was run: as §2
[30] = test system: Candida albicans; experiment: Antimicrobial activity against Candida albicans 90 harboring FKS1 G4082R mutant gene and FKS1 hotspot2 R1361R/H mutant gene by M27-A3 method in presence of 50% human serum; format: functional; how it was run: as §2
[31] = Inhibition of Candida albicans 89 1,3-beta-D-glucan synthase subunit FKS1p C1934A mutant; how it was run: as §1

## CCCCCOc1ccc(-c2cc(-c3ccc(C(=O)N[C@H]4C[C@@H](O)[C@@H](O)NC(=O)[C@@H]5[C@@H](O)[C@@H](C)CN5C(=O)[C@H]([C@H](O)CC(N)=O)NC(=O)[C@H]([C@H](O)[C@@H](O)c5ccc(O)c(OS(=O)(=O)O)c5)NC(=O)[C@@H]5C[C@@H](O)CN5C(=O)[C@H]([C@@H](C)O)NC4=O)cc3)no2)cc1 [MICAFUNGIN] (X1-[Orn(4R-OH,5R-OH)]T[Hyp][hTyr(3S-OH,4S-OH,3'-OSO3H)][Gln(3R-OH)][Pro(3S-OH,4S-Me)]; lactam 1-C)
[1]
  IC50: 0.1836 µg/mL (≈ 0.145 µM)
  Ki: 0.1559 µg/mL (≈ 0.123 µM)
[2]
  IC50: 1.254 µg/mL (≈ 0.987 µM)
  Ki: 2.75301 µg/mL (≈ 2.17 µM)
[3]
  IC50: 0.9246 µg/mL (≈ 0.728 µM)
  Ki: 2.58853 µg/mL (≈ 2.04 µM)
[4]
  MIC: 0.25 µg/mL (≈ 0.197 µM)
[5]
  MIC: 4 µg/mL
[6]
  MIC: 2 µg/mL
[7]
  Km: 50 µM
  Vmax: 4.4 nmol/min
[8]
  IC50: 0.0102 µg/mL (≈ 0.00803 µM)
  Ki: 0.02353 µg/mL (≈ 0.0185 µM)
[9]
  MIC: 1 µg/mL (≈ 0.787 µM)
[10]
  IC50: 0.4498 µg/mL (≈ 0.354 µM)
  Ki: 1.28919 µg/mL (≈ 1.01 µM)
[11]
  MIC: 1 µg/mL
[12]
  MIC: 8 µg/mL
[13]
  MIC: 4 µg/mL (≈ 3.15 µM)
[14]
  MIC: 0.5 µg/mL (≈ 0.394 µM)
[15]
  MIC: 2.67 µg/mL (≈ 2.1 µM)
[16]
  IC50: 1.085 µg/mL (≈ 0.854 µM)
  Ki: 2.67363 µg/mL (≈ 2.1 µM)
[17]
  MIC: 0.04 µg/mL (≈ 0.0315 µM)
[18]
  Km: 61 µM
  Vmax: 2.51 nmol/min
[19]
  Km: 125 µM
  Vmax: 6.72 nmol/min
[20]
  Km: 25 µM
  Vmax: 1.83 nmol/min
[21]
  MIC: 16 µg/mL
[22]
  Km: 54 µM
  Vmax: 2.54 nmol/min
[23]
  MIC: 1 µg/mL (≈ 0.787 µM)
[24]
  IC50: 0.0188 µg/mL (≈ 0.0148 µM)
  Ki: 0.01547 µg/mL (≈ 0.0122 µM)
[25]
  MIC: 8 µg/mL
[26]
  MIC: 0.03 µg/mL (≈ 0.0236 µM)
[27]
  IC50: 1.194 µg/mL (≈ 0.94 µM)
  Ki: 2.2495 µg/mL (≈ 1.77 µM)
[28]
  MIC: 0.03 µg/mL (≈ 0.0236 µM)
[29]
  MIC: 0.5 µg/mL
[30]
  MIC: 4 µg/mL
[31]
  IC50: 2.533 µg/mL (≈ 1.99 µM)
  Ki: 0.86713 µg/mL (≈ 0.683 µM)
